# Test results from ChEMBL document CHEMBL1129534, “Antitumor agents. 163. Three-dimensional quantitative structure-activity relationship study of 4'-O-demethylepipodophyllotoxin analogs using the modified CoMFA/q2-GRS approach” (J Med Chem, 1996).
# “And” between values parts separate entries of the source, which are not always exact repeats. Identical values can stand only once.
# Biological target: DNA topoisomerase II (Homo sapiens) (UniProt P11388+Q02880)
# Experiment: Compound tested for ability to form a cellular covalent topoisomerase II-DNA complex.
# Assay type: functional
# Summary of the method: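 Read-out is intracellular covalent topoisomerase II–DNA complex formation, scored as the percentage of cellular protein–DNA complex formed (PCPDCF). For CoMFA modelling the values were transformed to ln(PCPDCF + 1).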
row,Structure (SMILES),Protein-DNA complex formation
1,COc1cc([C@@H]2c3cc4c(cc3[C@@H](Nc3ccc([N+](=O)[O-])cc3)[C@H]3COC(=O)[C@H]23)OCO4)cc(OC)c1O,323%
2,COc1cc([C@@H]2c3cc4c(cc3[C@@H](Nc3ccccc3)[C@H]3COC(=O)[C@H]23)OCO4)cc(OC)c1O,243%
3,COc1cc([C@@H]2c3cc4c(cc3[C@@H](NC(=O)c3cccc(C#N)c3)[C@H]3COC(=O)[C@H]23)OCO4)cc(OC)c1O,149%
4,COc1cc([C@@H]2c3cc4c(cc3[C@@H](NCc3ccccc3N)[C@H]3COC(=O)[C@H]23)OCO4)cc(OC)c1O,184%
5,COc1cc([C@@H]2c3cc4c(cc3[C@@H](NC(=O)c3ccccc3O)[C@H]3COC(=O)[C@H]23)OCO4)cc(OC)c1O,160%
6,COc1cc([C@@H]2c3cc4c(cc3[C@@H](NC(=O)c3ccc(C(C)=O)cc3)[C@H]3COC(=O)[C@H]23)OCO4)cc(OC)c1O,124%
7,COc1cc([C@@H]2c3cc4c(cc3[C@H](O)[C@H]3COC(=O)[C@H]23)OCO4)cc(OC)c1O,3.3%
8,COc1cc([C@@H]2c3cc4c(cc3[C@H](NCCO)[C@H]3COC(=O)[C@H]23)OCO4)cc(OC)c1O,0%
9,COc1cc([C@@H]2c3cc4c(cc3[C@@H](NC(=O)c3cccc([N+](=O)[O-])c3)[C@H]3COC(=O)[C@H]23)OCO4)cc(OC)c1O,86%
10,COc1cc([C@@H]2c3cc4c(cc3[C@@H](NC(=O)c3ccc(F)cc3)[C@H]3COC(=O)[C@H]23)OCO4)cc(OC)c1O,117%
11,COc1cc([C@@H]2c3cc4c(cc3[C@@H](Nc3ccc(F)cc3)[C@H]3COC(=O)[C@H]23)OCO4)cc(OC)c1O,213%
12,COc1cc([C@@H]2c3cc4c(cc3[C@@H](Nc3cccc(Cl)c3)[C@H]3COC(=O)[C@H]23)OCO4)cc(OC)c1O,51%

# Second part, the compound after the results:
row,Protein-DNA complex formation,Structure (SMILES)
1,15%,COc1cc([C@@H]2c3cc4c(cc3[C@@H](Nc3cc([N+](=O)[O-])ccc3O)[C@H]3COC(=O)[C@H]23)OCO4)cc(OC)c1O
2,84.1%,C=CCN[C@@H]1c2cc3c(cc2[C@@H](c2cc(OC)c(O)c(OC)c2)[C@H]2C(=O)OC[C@@H]21)OCO3
3,99%,COc1cc([C@@H]2c3cc4c(cc3[C@@H](NCc3ccc(C(F)(F)F)cc3)[C@H]3COC(=O)[C@H]23)OCO4)cc(OC)c1O
4,11%,COc1cc([C@@H]2c3cc4c(cc3[C@@H](Nc3cc(N)ccc3O)[C@H]3COC(=O)[C@H]23)OCO4)cc(OC)c1O
5,162%,COc1cc([C@@H]2c3cc4c(cc3[C@@H](N[C@@H](C)CO)[C@H]3COC(=O)[C@H]23)OCO4)cc(OC)c1O
6,94%,COc1cc([C@@H]2c3cc4c(cc3[C@@H](OC(=O)c3ccccc3)[C@H]3COC(=O)[C@H]23)OCO4)cc(OC)c1O
7,183% and 203%,COc1cc([C@@H]2c3cc4c(cc3[C@@H](NCCN(C)C)[C@H]3COC(=O)[C@H]23)OCO4)cc(OC)c1O
8,191%,COc1cc([C@@H]2c3cc4c(cc3[C@@H](NCc3cccc(N)c3)[C@H]3COC(=O)[C@H]23)OCO4)cc(OC)c1O
9,211%,COc1cc([C@@H]2c3cc4c(cc3[C@@H](Nc3ccc(O)cc3)[C@H]3COC(=O)[C@H]23)OCO4)cc(OC)c1O
10,69.7%,CCCN[C@@H]1c2cc3c(cc2[C@@H](c2cc(OC)c(O)c(OC)c2)[C@H]2C(=O)OC[C@@H]21)OCO3
11,36.4%,COc1cc([C@@H]2c3cc4c(cc3[C@@H](N)[C@H]3COC(=O)[C@H]23)OCO4)cc(OC)c1O
12,83%,CCOC(=O)CC[C@H](NC(=O)c1ccc(N[C@@H]2c3cc4c(cc3[C@@H](c3cc(OC)c(O)c(OC)c3)[C@H]3C(=O)OC[C@@H]32)OCO4)cc1)C(=O)OCC
13,179%,COc1cc([C@@H]2c3cc4c(cc3[C@@H](Nc3ccc(Br)cc3)[C@H]3COC(=O)[C@H]23)OCO4)cc(OC)c1O
14,123%,COc1cc([C@@H]2c3cc4c(cc3[C@@H](Nc3cnc5ccccc5c3)[C@H]3COC(=O)[C@H]23)OCO4)cc(OC)c1O
15,279%,COc1cc([C@@H]2c3cc4c(cc3[C@@H](Nc3ccc5c(c3)OCCO5)[C@H]3COC(=O)[C@H]23)OCO4)cc(OC)c1O
16,34%,COc1cc([C@@H]2c3cc4c(cc3[C@@H](Oc3ccc(O)cc3)[C@H]3COC(=O)[C@H]23)OCO4)cc(OC)c1O
17,211%,COc1cc([C@@H]2c3cc4c(cc3[C@@H](Nc3ccc(C#N)cc3)[C@H]3COC(=O)[C@H]23)OCO4)cc(OC)c1O
